# Measured values published in ChEMBL document CHEMBL1140875, “DNA photocleavage by porphyrin-polyamine conjugates” (Bioorg Med Chem, 2009).
# Activity calls are given as the source filed them. The calls are words filed in the database; no cut-off is given here.
# Tests used:
# [1] = test system: Escherichia coli; test: Induction of DNA photocleavage activity in Escherichia coli pBR322 plasmid assessed as supercoiled DNA form at 10 uM after 90 mins irradiation at 2.5 mW/cm2 by gel electrophoresis
# How it was run: (§1)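 Supercoiled pBR322 (0.25 µg in 10 µL) in 3 mM Tris–HCl, 0.3 mM EDTA, pH 8.0 at 25 °C, with 10 µM porphyrin. White light at 2.5 mW/cm2 from an 18 W lamp 4 cm away, for 15–120 min. Controls without porphyrin and/or without light. Products run on 0.7% non-denaturing agarose, SYBRsafe stain, transilluminator at 312 nm. Supercoiled, nicked and linear forms quantified as %.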
# [2] = Lipophilicity, log P of the compound; type: physicochemical; conditions: octanol/water
# How it was run: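 1-Octanol/water partition at 25 °C with equal 3 mL phases and dye at 300 µM. Mixture vortexed and centrifuged. Aqueous and organic aliquots each diluted into MeOH, and dye concentration in each phase measured by absorption spectroscopy.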
# [3] = Photostability assessed as residual absorbance at 2.5 mW/cm2 irradiation for 15 mins; type: physicochemical; conditions: read-out: Stability
# [4] = test system: Escherichia coli; test: Induction of DNA photocleavage activity in Escherichia coli pBR322 plasmid assessed as supercoiled DNA form at 10 uM after 15 mins irradiation at 2.5 mW/cm2 by gel electrophoresis; how it was run: as §1
# [5] = test system: Escherichia coli; test: Induction of DNA photocleavage activity in Escherichia coli pBR322 plasmid assessed as nicked DNA form at 10 uM after 30 mins irradiation at 2.5 mW/cm2 by gel electrophoresis; how it was run: as §1
# [6] = test system: Escherichia coli; test: Induction of DNA photocleavage activity in Escherichia coli pBR322 plasmid assessed as nicked DNA form at 10 uM after 60 mins irradiation at 2.5 mW/cm2 by gel electrophoresis; how it was run: as §1
# [7] = test system: Escherichia coli; test: Induction of DNA photocleavage activity in Escherichia coli pBR322 plasmid assessed as supercoiled DNA form at 10 uM by gel electrophoresis
# [8] = test system: Escherichia coli; test: Induction of DNA photocleavage activity in Escherichia coli pBR322 plasmid assessed as nicked DNA form at 10 uM after 15 mins irradiation at 2.5 mW/cm2 by gel electrophoresis; how it was run: as §1
# [9] = test system: Escherichia coli; test: Induction of DNA photocleavage activity in Escherichia coli pBR322 plasmid assessed as supercoiled DNA form at 10 uM after 60 mins irradiation at 2.5 mW/cm2 by gel electrophoresis; how it was run: as §1
# [10] = test system: Escherichia coli; test: Induction of DNA photocleavage activity in Escherichia coli pBR322 plasmid assessed as supercoiled DNA form at 10 uM after 30 mins irradiation at 2.5 mW/cm2 by gel electrophoresis; how it was run: as §1
# [11] = test system: Escherichia coli; test: Induction of DNA photocleavage activity in Escherichia coli pBR322 plasmid assessed as nicked DNA form at 10 uM after 120 mins irradiation at 2.5 mW/cm2 by gel electrophoresis; how it was run: as §1
# [12] = test system: Escherichia coli; test: Induction of DNA photocleavage activity in Escherichia coli pBR322 plasmid assessed as nicked DNA form at 10 uM by gel electrophoresis; how it was run: as §1
# [13] = Photostability assessed as residual absorbance at 2.5 mW/cm2 irradiation for 45 mins; type: physicochemical; conditions: read-out: Stability
# [14] = Photostability assessed as residual absorbance at 2.5 mW/cm2 irradiation for 30 mins; type: physicochemical; conditions: read-out: Stability
# [15] = Photostability assessed as residual absorbance at 2.5 mW/cm2 irradiation for 60 mins; type: physicochemical; conditions: read-out: Stability
# [16] = test system: Escherichia coli; test: Induction of DNA photocleavage activity in Escherichia coli pBR322 plasmid assessed as nicked DNA form at 10 uM after 90 mins irradiation at 2.5 mW/cm2 by gel electrophoresis; how it was run: as §1
# [17] = Induction of singlet oxygen production at 1 uM after irradiation at 10 mW/cm2 in presence of 1,3-diphenylisobenzofuran; type: physicochemical
# How it was run: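 Photosensitizer at 10^-6 M with DPBF at 6 × 10^-5 M in DMF/H2O (9/1). Illuminated at room temperature for 30 min with two 30 W white bulbs, 10 mW/cm2. DPBF absorbance decay read at 415 nm every 3 min.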
# [18] = test system: Escherichia coli; test: Induction of DNA photocleavage activity in Escherichia coli pBR322 plasmid assessed as supercoiled DNA form at 10 uM after 120 mins irradiation at 2.5 mW/cm2 by gel electrophoresis; how it was run: as §1
# [19] = test system: Escherichia coli; test: Induction of DNA photocleavage activity in Escherichia coli pBR322 plasmid assessed as linear DNA form at 10 uM after 120 mins irradiation at 2.5 mW/cm2 by gel electrophoresis; how it was run: as §1
# [20] = test system: Escherichia coli; test: Induction of DNA photocleavage activity in Escherichia coli pBR322 plasmid assessed as supercoiled DNA form at 10 uM after 60 mins irradiation at 2.5 mW/cm2 by gel electrophoresis in presence of mannitol
# How it was run: (§2)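 pBR322 (0.25 µg) in 3 mM Tris–HCl, 0.3 mM EDTA, pH 8.0 with 10 µM porphyrin, irradiated 60 min in the presence of 100 mM sodium azide (singlet oxygen quencher) or 100 mM mannitol (hydroxyl radical scavenger). Controls without porphyrin, ± irradiation, with each additive. Read-out by agarose gel electrophoresis.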
# [21] = test system: Escherichia coli; test: Induction of DNA photocleavage activity in Escherichia coli pBR322 plasmid assessed as nicked DNA form at 10 uM after 60 mins irradiation at 2.5 mW/cm2 by gel electrophoresis in presence of sodium azide; how it was run: as §2
# [22] = test system: Escherichia coli; test: Induction of DNA photocleavage activity in Escherichia coli pBR322 plasmid at 10 uM after irradiation for 2 hrs by gel electrophoresis
# [23] = test system: DNA; test: Binding affinity to calf thymus DNA at 4 uM in phosphate buffer of pH 7.4 by UV-vis spectroscopy; type: nucleic-acid assay; conditions: Bos taurus
# How it was run: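 Porphyrin held at 4 × 10^-6 M in PBS pH 7.4 and read by UV–vis at the Soret maximum. Calf thymus DNA titrated in at base-pair concentrations from 1.2 × 10^-6 to 1.2 × 10^-5 M, base pair/porphyrin ratio 0.2 to 3. Change in the Soret band followed.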
# [24] = test system: Escherichia coli; test: Induction of DNA photocleavage activity in Escherichia coli pBR322 plasmid assessed as supercoiled DNA form at 10 uM after 60 mins irradiation at 2.5 mW/cm2 by gel electrophoresis in presence of sodium azide; how it was run: as §2
# [25] = test system: Escherichia coli; test: Induction of DNA photocleavage activity in Escherichia coli pBR322 plasmid assessed as nicked DNA form at 10 uM after 60 mins irradiation at 2.5 mW/cm2 by gel electrophoresis in presence of mannitol; how it was run: as §2
# [26] = test system: Escherichia coli; test: Induction of DNA photocleavage activity in Escherichia coli pBR322 plasmid assessed as linear DNA form at 10 uM after 90 mins irradiation at 2.5 mW/cm2 by gel electrophoresis; how it was run: as §1
# [27] = test system: Escherichia coli; test: Induction of DNA photocleavage activity in Escherichia coli pBR322 plasmid assessed as linear DNA form at 10 uM after 60 mins irradiation at 2.5 mW/cm2 by gel electrophoresis; how it was run: as §1
SMILES,Activity [1] [%],logP [2],remaining at 0.25 h [3] [%],Activity [4] [%],Activity [5] [%],Activity [6] [%],Activity [7] [%],Activity [8] [%],Activity [9] [%],Activity [10] [%],Activity [11] [%],Activity [12] [%],remaining at 0.75 h [13] [%],remaining at 0.5 h [14] [%],remaining at 1 h [15] [%],Activity [16] [%],Activity [17],Activity [18] [%],Activity [19] [%],Activity [23],also measured
Cc1cc(C)c(-c2c3nc(c(-c4ccc(C(=O)NCCCCC(=O)N(CCCN)CCCCNCCCN)cc4)c4ccc([nH]4)c(-c4c(C)cc(C)cc4C)c4nc(c(-c5ccc(C(=O)NCCCCC(=O)N(CCCN)CCCCNCCCN)cc5)c5ccc2[nH]5)C=C4)C=C3)c(C)c1,72,0.07,100,70,28,30,70,30,70,72,29,30,99,99,98,28,Active,71,–,–,–
Cc1cc(C)c(-c2c3nc(c(-c4ccc(C(=O)NCCCCC(=O)N(CCCN)CCCCN)cc4)c4ccc([nH]4)c(-c4c(C)cc(C)cc4C)c4nc(c(-c5ccc(C(=O)NCCCCC(=O)N(CCCN)CCCCN)cc5)c5ccc2[nH]5)C=C4)C=C3)c(C)c1,71,0.11,100,73,25,28,73,27,72,75,22,27,100,100,99,29,Active,78,–,–,–
C=CC1=C(C)c2cc3[nH]c(cc4nc(cc5[nH]c(cc1n2)c(C)c5CCC(=O)NCCCCC(=O)N(CCCN)CCCCNCCCN)C(CCC(=O)NCCCCC(=O)N(CCCN)CCCCNCCCN)=C4C)c(C)c3C=C,1,-0.51,100,45,74,93,81,55,7,26,97,34,100,100,97,97,Active,1,2,Active,Activity [20]: 32%; Activity [21]: 49%; Activity [22]: Active; Activity [24]: 51%; Activity [25]: 68%; Activity [26]: 2%
NCCCCN(CCCN)C(=O)CCCCNC(=O)c1ccc(-c2c3nc(c(-c4ccc(C(=O)NCCCCC(=O)N(CCCN)CCCCN)cc4)c4ccc([nH]4)c(-c4ccc(C(=O)NCCCCC(=O)N(CCCN)CCCCN)cc4)c4nc(c(-c5ccc(C(=O)NCCCCC(=O)N(CCCN)CCCCN)cc5)c5ccc2[nH]5)C=C4)C=C3)cc1,43,-2.02,100,72,36,39,84,28,59,64,51,16,98,99,97,50,Active,39,10,Active,Activity [27]: 2%; Activity [26]: 7%
C=CC1=C(C)c2cc3[nH]c(cc4nc(cc5[nH]c(cc1n2)c(C)c5CCC(=O)NCCCCC(=O)N(CCCN)CCCCN)C(CCC(=O)NCCCCC(=O)N(CCCN)CCCCN)=C4C)c(C)c3C=C,12,-0.12,100,46,64,78,78,54,22,36,90,36,98,99,97,84,Active,5,4,Active,Activity [20]: 42%; Activity [21]: 42%; Activity [22]: Active; Activity [24]: 58%; Activity [25]: 58%; Activity [26]: 4%
NCCCNCCCCN(CCCN)C(=O)CCCCNC(=O)c1ccc(-c2c3nc(c(-c4ccc(C(=O)NCCCCC(=O)N(CCCN)CCCCNCCCN)cc4)c4ccc([nH]4)c(-c4ccc(C(=O)NCCCCC(=O)N(CCCN)CCCCNCCCN)cc4)c4nc(c(-c5ccc(C(=O)NCCCCC(=O)N(CCCN)CCCCNCCCN)cc5)c5ccc2[nH]5)C=C4)C=C3)cc1,38,-2.83,100,66,43,51,85,34,40,57,75,15,99,100,97,53,Active,11,15,Active,Activity [27]: 8%; Activity [26]: 9%
